From ChEMBL document CHEMBL3286120, “Design and synthesis of novel soluble 2,5-diketopiperazine derivatives as potential anticancer agents” (Eur J Med Chem, 2014) come the findings set out here.

One assay deals with K562. Kind of assay: Cytotoxicity against human K562 cells assessed as reduction in cell viability after 72 hrs by CCK8 assay. Type of assay: functional, cell-based. Conditions: for IC50: k562; for pIC50: Homo sapiens, K562, 72 h, read-out: IC50; call rule not given here. The method in brief: (§1)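 Cells kept in RPMI or DMEM with 10% FBS and 1% penicillin/streptomycin at 37 °C in 5% CO2. Seeded at 400-800 cells/well in 384-well plates and exposed to varying compound concentrations, with solution-only control, for 72 h. CCK8 reagent added, then absorbance read at 450 nm. Plinabulin and TSA were positive controls. Mean SD of three experiments.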

Another assay relates to HL-60. As to the kind of experiment: Cytotoxicity against human HL60 cells assessed as reduction in cell viability after 72 hrs by CCK8 assay. Format: functional, cell-based. Conditions: for IC50: hl-60; for pIC50: Homo sapiens, HL-60, 72 h, read-out: IC50. The method in brief: as §1
(Tetrazolium dyes change colour on reduction, which living cells bring about.)

A further assay deals with A549. Kind of assay: Cytotoxicity against human A549 cells assessed as reduction in cell viability after 72 hrs by CCK8 assay. Type of assay: functional, cell-based. The settings on record: for IC50: a549; for pIC50: Homo sapiens, A549, 72 h, read-out: IC50. The method in brief:
as §1

In a further assay the test system is HeLa. As to the kind of experiment: Cytotoxicity against human HeLa cells assessed as reduction in cell viability after 72 hrs by CCK8 assay. Type of assay: functional, cell-based. Conditions: for IC50: hela; for pIC50: Homo sapiens, HeLa, 72 h, read-out: IC50. The method in brief:
as §1

Assay [1] in a line: Cytotoxicity against human HuH7 cells assessed as reduction in cell viability after 72 hrs by CCK8 assay. Format: functional, cell-based, Huh-7. The settings on record: for IC50: huh-7; for pIC50: Homo sapiens, Huh-7, 72 h, read-out: IC50. The method in brief:
as §1

A further assay deals with MOLT-4. Kind of assay: Cytotoxicity against human MOLT4 cells assessed as reduction in cell viability after 72 hrs by CCK8 assay. Format: functional, cell-based. The settings on record: for IC50: molt-4; for pIC50: Homo sapiens, MOLT-4, 72 h, read-out: IC50. The method in brief:
as §1

Assay [2] is described as follows: Cytotoxicity against human BGC823 cells assessed as reduction in cell viability after 72 hrs by CCK8 assay. Type of assay: functional, cell-based, BGC-823. Conditions: for IC50: bgc-823; for pIC50: Homo sapiens, BGC-823, 72 h, read-out: IC50. The procedure, abridged:
as §1

The next assay deals with U-937. Kind of assay: Cytotoxicity against human U937 cells assessed as reduction in cell viability after 72 hrs by CCK8 assay. Format: functional, cell-based. Conditions: for IC50: u-937; for pIC50: Homo sapiens, U-937, 72 h, read-out: IC50. The method in brief: as §1
The next assay deals with MCF7. Kind of assay: Cytotoxicity against human MCF7 cells assessed as reduction in cell viability after 72 hrs by CCK8 assay. Format: functional, cell-based. Conditions: for IC50: mcf7; for pIC50: Homo sapiens, MCF7, 72 h, read-out: IC50. The method in brief:
as §1

For another assay, the system named is NCI-H1975. Kind of assay: Cytotoxicity against human NCI-H1975 cells assessed as reduction in cell viability after 72 hrs by CCK8 assay. Type of assay: functional, cell-based. The settings on record: for IC50: nci-h1975; for pIC50: Homo sapiens, NCI-H1975, 72 h, read-out: IC50. The procedure, abridged:
as §1

pIC50: −log10 of the molar value.

Turning to `C=CCn1c(=O)/c(=C\c2ccc(Cl)c(Cl)c2)[nH]c(=O)/c1=C\c1ccccc1`, the IC50 result (in the assay on K562; with HL-60; in the assay on A549; in the assay on HeLa; in assay [1]; with MOLT-4) was “Not Active” in each case. The IC50 result (in assay [2]; in the assay on U-937; in the assay with MCF7; with NCI-H1975) was “Not Active” each time.

In the case of `C=CCn1c(=O)/c(=C\c2cc(OC)c(OC)c(OC)c2)[nH]c(=O)/c1=C\c1ccccc1`, the IC50 result (in the assay with K562; in the assay with HL-60; in the assay on A549; with HeLa; in assay [1]; in the assay on MOLT-4) was “Not Active” each time. In addition, the IC50 result (in [2]; in the assay on U-937; in the assay on MCF7; in the assay on NCI-H1975) was “Not Active” each time.

In the case of `C=CCn1c(=O)/c(=C\c2cccc(Br)c2)[nH]c(=O)/c1=C\c1cccc(Br)c1`, the IC50 result (in the assay with K562; in the assay on HL-60; in the assay with A549; in the assay with HeLa; in [1]; in the assay with MOLT-4) was “Not Active” throughout. Moreover, the IC50 entry (in assay [2]; in the assay with U-937; with MCF7; with NCI-H1975) was “Not Active” each time.

Broadly, the pIC50 is −log10 of the IC50, conventionally taken in molar units. For `C=CCn1c(=O)/c(=C\c2ccccc2Cl)[nH]c(=O)/c1=C\c1ccccc1OC`, the pIC50 with K562 is 5.60; in the assay on HL-60, 5.38; in the assay with A549, 5.28; with HeLa, 5.29; in assay [1] it was 5.19; in the assay with MOLT-4, 5.36. The pIC50 was 5.34 in assay [2], 6.15 with U-937, 5.33 with MCF7 and 5.04 in the assay on NCI-H1975.

For the compound `C=CCn1c(=O)/c(=C\c2ccccc2F)[nH]c(=O)/c1=C\c1ccccc1OC`, the pIC50 with K562 is 5.25; in the assay with HL-60 it was 4.73; in the assay with HeLa, 4.35; in [1] it was 4.50; in the assay on MOLT-4, 4.70; in [2], 4.72. Further, the pIC50 was 5.26 in the assay with U-937, 4.64 in the assay on MCF7 and 4.60 in the assay with NCI-H1975. Besides, the IC50 entry in the assay on A549 is reported as “Not Active”.

On to `C=CCn1c(=O)/c(=C\c2ccccc2C(F)(F)F)[nH]c(=O)/c1=C\c1ccccc1OC`, for which the pIC50 in the assay with K562 was 5.57; in the assay with HL-60, 5.34; with A549, 5.15; with HeLa, 5.34; in assay [1], 5.02; in the assay with MOLT-4, 5.36. The pIC50 was 5.29 in [2], 5.82 in the assay with U-937, 5.19 in the assay on MCF7 and 4.84 with NCI-H1975.

With `C=CCn1c(=O)/c(=C\c2ccccc2OC)[nH]c(=O)/c1=C\c1ccccc1OC`, the pIC50 in the assay on K562 was 5.13; in the assay on HL-60, 4.80; in the assay with A549, 4.65; with HeLa it was 5.16; in assay [1], 4.67; in the assay with MOLT-4, 4.88. Besides, the pIC50 in assay [2] is 4.87; in the assay on U-937 it was 5.29; in the assay with MCF7 it was 4.39; in the assay on NCI-H1975, 4.67.

In the case of `C=CCn1c(=O)/c(=C\c2cc(F)ccc2C)[nH]c(=O)/c1=C\c1ccccc1OC`, the pIC50 in the assay on K562 is 5.74; in the assay on HL-60, 5.59; in the assay on A549 it was 5.31; with HeLa it was 5.54; in assay [1] it was 5.25; in the assay with MOLT-4 it was 5.42. The pIC50 is 5.80 in assay [2], 6.00 in the assay with U-937, 5.51 in the assay with MCF7 and 5.14 in the assay with NCI-H1975.
